Hits are enriched below; roughly 4.1% of the tested compounds scored in any of these assays.
Cl transport mod: modulators of human KCC2 chloride dependent transport. Q9H2X9. KCC2 cells, thallium flux FluoZin-2 fluorescence. hit rate 2.2% among 190,000. B-score of Tl+ flux slope (higher = more flux/activation; lower = inhibition) at 10 µM;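 active means thallium flux slope and its plate-corrected score both differing from the plate sample mean at a set confidence after two filtering rounds, in either direction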;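 further: slope of fluorescence scaled to starting intensity during 10 to 20 s after thallium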
hERG rescue: hERG (human) protection from proarrhythmic block; Q12809; CHO-hERG, FluxOR thallium flux, dofetilide IC70 present; activation (rescue from dofetilide block), less the hit threshold, % at 10 µM; hit rate 0.51% among 310,000;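 active means activation above the mean of controls blocked by dofetilide plus 5 SD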;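 further: thallium influx through hERG after potassium depolarization seen as dye fluorescence rise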
KCNK9 inh: inhibitors of human KCNK9 two-pore domain potassium channel | Q9NPC2 | HEK293 KCNK9, FluxOR thallium flux fluorescence; stronger effect = lower value | B-score at 10 µM | hit rate 1.2% among 310,000 | AID 488922;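 active means ratio B-score over 3 SD below the library mean, with starting fluorescence within 5 SD of its mean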;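 further: negative B-score means less thallium flux so channel inhibition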
KCNQ1 pot: human KCNQ1 channel potentiation or activation. AID 2648. hit rate 0.35% among 310,000. CHO-K1 KCNQ1, thallium flux FluxOR fluorescence; stronger effect = higher value. B-score at 10 µM;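 active means fluorescence ratio B-score, a plate-corrected score, at least three library SD, with initial intensity B-score within 5 SD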
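Assay system: stable KCNQ1 CHO-K1 line; medium: assay buffer, equal DMSO in all wells; timing: 90 min dye loading and 20 min compound exposure, both at room temperature; technique: kinetic FluxOR thallium fluorescence, 10-s 1-Hz baseline, 110-s post-stimulus read; read-out basis: B score of baseline-normalized fluorescence ratio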
KCNQ1 inh: human KCNQ1 channel inhibition | B-score at 10 µM | CHO-K1 KCNQ1, FluxOR thallium flux fluorescence; stronger effect = higher value | AID 2642 | P51787 | hit rate 1.3% among 310,000;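 active means compounds whose thallium flux B-score, printed positive for inhibition, exceeds three library SD while starting fluorescence stays within three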;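 further: channel opened by potassium depolarization with thallium stimulus after 20 min compound exposure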
KCNK3 block: human KCNK3 channel inhibition, primary screen; CHO-KCNK3 thallium flux, FluxOR fluorescence; stronger effect = lower value; B-score at 10 µM; O14649; hit rate 0.84% among 340,000;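 active means B-score under library mean minus 4 SD, starting fluorescence ratio at most library mean plus 5 SD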;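 further: more negative B-score means stronger inhibition of thallium flux through KCNK3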
KCNK3 confirm: human KCNK3 channel inhibition, confirmation assay | shares compounds with KCNK3 block | CHO-KCNK3 thallium flux, FluxOR fluorescence; 0% buffer, 100% carvedilol maximal block | ratio percent of control, % at 10 µM | hit rate 99% among 2,400 | AID 651638;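 active means ratio percent of control, averaged over triplicates, above buffer control mean plus 5 SD, cut at about 64% in these data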;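 further: ratio is the fluorescence rise from min to max over baseline after thallium stimulus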
KCNK3 uninduced: counter-screen for KCNK3 inhibitors: effect in non-induced cells; shares compounds with KCNK3 block; non-induced KCNK3 parental cells, FluxOR thallium flux; stronger effect = lower value; thallium flux ratio (lower = more inhibition) at 10 µM; hit rate 40% among 2,400; AID 651747;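 active means thallium flux ratio, averaged over three wells, more than 5 SD below the buffer control mean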;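 further: host cells are CHO cells without KCNK3 induction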
Numbers stand for hits; - = inactive; . = no result shown.

SMILES	Cl transport mod	hERG rescue	KCNK9 inh	KCNQ1 pot	KCNQ1 inh	KCNK3 block	KCNK3 confirm	KCNK3 uninduced
COc1ccc(NC(C)=O)cc1S(=O)(=O)N1CCn2cccc2C1C (stereo not drawn)	.	.	.	.	.	-	.	.
CCc1nc2ccc(C(=O)N3CCN(c4cccc(C(F)(F)F)c4)CC3)cc2nc1CC	.	-	-	-	-	-	.	.
CCc1nnc(NC(=O)CSc2ccc(-c3ccc(C)cc3)nn2)s1	-	-	-	-	-	-	.	.
CCn1c(=NC(=O)c2cccc(N3C(=O)CCC3=O)c2)sc2c(C)ccc(OC)c21	-	-	-	-	-	-9.4	106	-
COc1cccc2cc(CC(=O)c3cc(C)ccc3C)c(=O)oc12	.	-	-	-	-	-9.6	82	-
CCc1ccc(NC(=O)NC2CCCCCCC2)cc1	.	-	-	-	-	-9.4	125	0.12
COc1ccccc1Nc1nnc(SCC2CCCCO2)s1 (stereo not drawn)	-	-	-	-	-	-	.	.
O=C(Nc1ccc(Cl)cc1)Nc1ccccc1CC[N+](=O)[O-]	.	-	-	-	8	-11	82	-
Cn1c(SCc2cccc(Br)c2)nc2ccccc2c1=O	.	-	-	-	-	-10	160	0.082
COc1cc(/C=N/Nc2nc(Nc3ccc(C)cc3)nc(-n3nc(C)cc3C)n2)cc(OC)c1OC	-	-	-	-	-	-	.	.
COc1ccccc1/C=C/C=N/n1c(-c2ccccc2)n[nH]c1=S	-	-	-	-	-	-	.	.
CC1(c2ccc3ccccc3c2)NC(=O)N(CC(=O)N2CCN(S(=O)(=O)c3ccccc3F)CC2)C1=O (stereo not drawn)	.	-	-	-	-	-	.	.
COc1ccc(N2CCOCC2)c(NC(=O)c2cccc3ccccc23)c1	.	-	-	-	-	-9.5	108	-
CCOc1cc(NC(=O)C2CC2)c(OCC)cc1NC(=O)c1ccccc1OCC	.	-	-	-	-	-8.7	102	-
COc1ccc(S(=O)(=O)Oc2ccc3cccc(N)c3c2)cc1	.	-	-	-	-	-9.1	101	-
CCOc1ccc(Nc2nc(NCC(=O)O)nc(N)c2[N+](=O)[O-])cc1	.	-	-	-	-	-	.	.
COc1ccc(N=Cc2nc(-c3ccccc3)oc2OC(=O)c2ccccc2)cc1	-	-	-	-	-	-	.	.
COC(=O)CSc1[nH]c2ccccc2c1[N+](=O)[O-]	-	-	-	-	-	-	.	.
CCCCNC(=S)N1CCN(C(c2ccccc2)c2ccccc2)CC1	-	-	-6.8	-	-	-11	93	0.11
CCOc1ccccc1NC(=O)c1cc(-c2cc(OC)c(OC)c(OC)c2)nc2ccccc12	.	-	-	-	-	-9.7	132	0.093
COc1ccc(OC)c(/C=C/C(=O)c2ccc(Cl)cc2)c1	.	-	-6.9	-	-	-10	120	0.16
Cn1c(SCc2ccccc2Cl)nc(C(F)(F)F)cc1=O	-	-	-	-	-	-	.	.
CCOc1ccccc1C(=O)NCCCCNC(=O)c1ccccc1OCC	.	-	-	-	-	-9.8	94	-
Cc1ccc(NC(=O)CCN2C(=O)c3ccccc3C2=O)c(C)c1	.	-	-	-	-	-	.	.
O=C(/C=C/Nc1ccc(Oc2ccccc2Cl)cc1)c1ccco1	-	-	-	-	-	-14	107	-
SMILES	Cl transport mod	hERG rescue	KCNK9 inh	KCNQ1 pot	KCNQ1 inh	KCNK3 block	KCNK3 confirm	KCNK3 uninduced
Cn1c(SCc2ccccc2Br)nc2ccccc2c1=O	.	-	-	-	-	-9	134	-
COc1cc(CNCc2ccccc2C(F)(F)F)cc(OC)c1	-	-	-	-	-	-	.	.
COc1ccc(Cl)cc1NC(=O)CN(C)C(=O)c1sc2ccccc2c1Cl	.	.	.	.	.	-12	112	-
O=c1c2ccccc2nc(SCc2nnc(-c3ccccc3Br)o2)n1-c1ccccc1	-	-	-6.9	-	-	-12	117	-
Cn1c(SCC(=O)Nc2ccc(NC(=O)c3ccccc3F)cc2)nnc1-c1ccncc1	.	-	-	-	-	-	.	.
COc1cc2cc(C(N)=O)c(N)nc2cc1OC	-	-	-	-	-	-	.	.
Cc1ccc(NC(=O)CN2CCc3cc4c(cc3C2C)OCCCO4)cc1 (stereo not drawn)	.	-	-	-	-	-	.	.
Cc1cc(NC(=O)c2noc3c2CCc2ccccc2-3)no1	.	-	-	-	-	-	.	.
O=C(Nc1cccc(-c2nc3ccccc3c(=O)o2)c1)c1ccccc1	-	-	-	-	-	-8.7	108	0.16
COc1ccc(/C=C2\COc3ccccc3C2=O)cc1OC	-	-	-	-	-	-	.	.
C=CCn1c(O)c(C=Nc2ccc(Cc3ccncc3)cc2)c(=O)[nH]c1=S	-	-	-	-	-	-	.	.
O=C1c2cccc3cccc(c23)N1Cc1cccc(F)c1	.	-	-	-	-	-14	101	-
CCC(C(=O)O/N=C(\N)c1ccc(Cl)cc1)c1ccccc1 (stereo not drawn)	-	-	-6.6	-	-	-10	108	-
CC1CCN(C(=O)c2ccc(-c3ccccc3Cl)o2)CC1	.	-	-	-	-	-9.2	123	0.14
CCN(CCCNC(=O)CNC(=O)c1nn(-c2ccc(OC)cc2)c(=O)c2ccccc12)c1cccc(C)c1	.	-	-	-	-	-12	117	-
CCOC(=O)C(NC(C)=O)C(=O)Nc1ccc(C(C)(C)C)cc1 (stereo not drawn)	-	-	-	-	-	-	.	.
CN(C(=O)c1ccc2c(Cl)c3c(nc2c1)CCC3)c1ccccc1	-	-	-	-	-	-	.	.
Cc1ccc(NC(=O)C2CCN(S(=O)(=O)c3ccc(Cl)c(C(F)(F)F)c3)CC2)nc1	.	-	-	-	-	-	.	.
O=C(c1ccc(-c2ccccc2Cl)o1)N1CCC1	.	.	.	.	.	-	.	.
CC1Cc2ccccc2N1C(=O)CCS(=O)(=O)c1cccc2nonc12 (stereo not drawn)	-	-	-	-	-	-	.	.
O=C(Nc1cccc2cccnc12)c1ccc(Cl)cc1	.	-	-	-	-	-8.9	103	-
COc1ccc(Cl)cc1NC(=O)C1Cc2cc(S(=O)(=O)N3CCCC3)ccc2N1C(C)=O (stereo not drawn)	.	-	-	-	-	-9.4	102	-
COc1cccc([C@@H]2CC=C(C(=O)O)[C@H](c3ccc(F)cc3)N2S(=O)(=O)c2ccc(C)cc2)c1	.	.	.	.	.	-	.	.
